Assay results collected from several papers.
Protocols differ between the studies behind these lines.
Target: Alpha-glucosidase MAL12 (MAL12, Saccharomyces cerevisiae S288c, UniProt P53341)
Observed: enzyme activity
Action: inhibitor

| SMILES | assay | conditions | IC50 |
| --- | --- | --- | --- |
| CC1(C)CC(=O)C2=C(C1)n1c(=O)c3ccccc3c(=O)n1C2c1cn(-c2ccccc2)nc1-c1ccc(Cl)cc1 (stereo not drawn) | absorbance | – | 209 µM |
| C[C@H]1CN(C(=O)Nc2ccc(C(F)(F)F)cc2)CCN1c1ccnc(Nc2ccc(Cl)c(Cl)c2)n1 | absorbance | pH 6.9 | 1.69 µM |
| Cc1ccc(-c2nc3ncnn3c(-c3ccc(Br)cc3)c2N)cc1 | absorbance | – | 68.7 µM |
| CCCCCCCCCCCC(=O)OCC(C)(C)CC1=C(O)C(=O)c2ccccc2C1=O | – | – | 2.6 µM |
| CC(=O)C1=C(C)n2c(=O)c3ccccc3c(=O)n2C1c1cn(-c2ccccc2)nc1-c1ccc([N+](=O)[O-])cc1 (stereo not drawn) | absorbance | – | 86.7 µM |
| Nc1c(-c2ccccc2)nc2ncnn2c1-c1ccccc1Cl | absorbance | – | 125 µM |
| C[C@H]1CN(C(=O)Nc2ccc(Cl)c(Cl)c2)CCN1c1ccnc(Nc2ccc(Cl)cc2)n1 | absorbance | pH 6.9 | 1.82 µM |
| CC1(C)CC(=O)C2=C(C1)n1c(=O)c3ccccc3c(=O)n1C2c1cn(-c2ccccc2)nc1-c1ccc([N+](=O)[O-])cc1 (stereo not drawn) | absorbance | – | 285 µM |
| COc1ccc(-c2c(N)c(-c3ccc(C)cc3)nc3ncnn23)cc1 | absorbance | – | 89.3 µM |
| COc1cc(/C=C/c2ccc(O)cc2)cc(OC)c1 | absorbance | pH 6.8 | 1570 µM |
| CC1(C)CC(=O)C2=C(C1)n1c(=O)c3ccccc3c(=O)n1C2c1cn(-c2ccccc2)nc1-c1ccccc1 (stereo not drawn) | absorbance | – | 74.2 µM |
| C[C@@H]1CN(C(=O)Nc2ccc(C(F)(F)F)cc2)CCN1c1ccnc(Nc2ccc(Cl)c(O)c2)n1 | absorbance | pH 6.9 | 2.08 µM |
| COc1ccc(-c2nn(-c3ccccc3)cc2C2C3=C(CC(C)(C)CC3=O)n3c(=O)c4ccccc4c(=O)n32)cc1 (stereo not drawn) | absorbance | – | 229 µM |
| CCCCCCCCCCCCCCCCCC(=O)OCC(C)(C)CC1=C(O)C(=O)c2ccccc2C1=O | – | – | 25.7 µM |
| C[C@@H]1CN(C(=O)Nc2ccc(C(F)(F)F)cc2)CCN1c1ccnc(Nc2ccc(Cl)cc2)n1 | absorbance | pH 6.9 | 3.47 µM |
